Assay results taken from ChEMBL document CHEMBL5104224, “Alkyltriphenylphosphonium turns naphthoquinoneimidazoles into potent membrane depolarizers against mycobacteria” (RSC Med Chem, 2022).
Activity calls are given as the source filed them. The calls are words filed in the database; no cut-off is given here.

Tests used:
[1] = test system: Mycobacterium tuberculosis variant bovis; test: Antimycobacterial activity against Mycobacterium bovis BCG ATCC 35734 assessed as inhibition of bacterial growth by two-fold serial broth dilution method; format: functional
In short: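 BCG grown at 37°C in 7H9 broth with 0.05% Tween-80, 0.5% glycerol and 10% ADC. Broth dilution method. MIC50/MIC90 are the concentrations giving 50%/90% growth inhibition versus untreated drug-free controls.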

[2] = test system: Mycobacterium tuberculosis variant bovis; test: Antimycobacterial activity against Mycobacterium bovis BCG ATCC 35734 assessed as increase in ROS level at 0.175 to 0.64 uM incubated for 2 hrs by CellROX green reagent fluorescence assay; format: functional, organism-based; details: dose 0.175-0.64 µM, DDE = dose-dependent effect
In short: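 CellROX Green then added to 10 μM final, followed by 30 min at 37°C in the dark. Readout is green fluorescence (Ex 485/Em 520 nm) normalized to OD600. Naphthoquinone positive control, INH negative control.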

[3] = test system: Mycobacterium tuberculosis variant bovis; test: Induction of oxidative stress Mycobacterium bovis BCG ATCC 35734 expressing pfurA-RFP assessed as activation of pfurA at 0.5 to 2 times MIC90 measured after 24 hrs by fluorescence assay; format: functional, organism-based
In short: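 BCG carrying an integrated pfurA-mCherry reporter (kanamycin-selected). […] Red fluorescence (Ex 587/Em 630 nm) normalized to OD600. INH negative control.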

[4] = test system: Mycobacterium tuberculosis variant bovis; test: Bactericidal activity against Mycobacterium bovis BCG ATCC 35734 assessed as reduction on colony forming unit at 15 uM measured upto 14 days by time killing assay; format: functional, organism-based; details: time <= 14.0 day
[5] = test system: Mycobacterium tuberculosis variant bovis; test: Bactericidal activity against Mycobacterium bovis BCG ATCC 35734 assessed as reduction on colony forming unit at 5 uM measured after 8 days by time killing assay; format: functional, organism-based; details: time 8.0 day

Compound | Activity [2] | Activity [3] | also measured
Cc1nc2c(n1CCCCCCCCCCC[P+](c1ccccc1)(c1ccccc1)c1ccccc1)C(=O)c1ccccc1C2=O |  |  | MIC90 [1]: 0.8 µM
CCCCCCCCn1c2c([n+](CCCC)c1C)C(=O)c1ccccc1C2=O.[Br-] | Dde | Active | 
NNC(=O)c1ccncc1 |  |  | Activity [4]: Active
CCCCn1c2c([n+](C3CCC4(CCCCC4)CC3)c1C)C(=O)c1ccccc1C2=O.[Br-] | Dde | Active | 
Cc1nc2c(n1CCCCCCCCC[P+](c1ccccc1)(c1ccccc1)c1ccccc1)C(=O)c1ccccc1C2=O |  |  | Activity [5]: Active
